“And” between values parts separate entries of the source, which are not always exact repeats. Equal entries are not always repeated.
Tests used:
Pfa1 cells [1] = assay: Cell death elicited by ferroptosis-inducing agents; format: cell-based, mouse; settings: for Induction of cell death through GSH depletion: Pfa1 cells; for Prevention of cell death elicited by FINs: erastin 2.5 μM, BSO 20 μM, RSL3 20 nM, DFO 10 μM, Fer1 0.1 μM, αToc 1 μM, Nec1 20 μM, Z-VAD-FMK 50 μM
[2] = test system: TAM-inducible Gpx4−/− cells (Pfa1); assay: Rescue of cell death induced by TAM-inducible Gpx4 deletion in Pfa1 cells; format: cell-based, mouse; settings: 1 μM TAM, viability 72 h after knockout induction
Gpx4−/− cells = assay: Lipid peroxidation in Gpx4−/− cells; format: cell-based, mouse; settings: 48 h after knockout induction; Liproxstatin-1 50 nM
How it was run: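 Gpx4 loss is induced in TAM-inducible Pfa1 cells grown in dishes in DMEM with 10% FBS. Test compound is present during induction. At 48 h after knockout induction, cells are washed, stained with BODIPY 581/591 C11 for 1 h, and probe oxidation is measured by flow cytometry.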

HepG2 cells = assay: Cytotoxicity in HepG2 cells; format: cell-based; settings: 72 h incubation
How it was run: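 Cells are incubated with increasing concentrations of the test compound for 72 h. Viability is then read with the AquaBluer live-cell indicator. TC50 is derived by curve fitting.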

hERG channel = hERG channel (Homo sapiens, UniProt Q12809); assay: hERG patch clamp assay; format: cell-based; settings: read-out: hERG patch clamp assay IC50
CYP450 2C9 = CYP450 2C9 (Homo sapiens, UniProt P11712); assay: CYP450 inhibition 2C9; format: in vitro ADME; settings: read-out: CYP450 inhibition 2C9 IC50
CYP450 2D6 = CYP450 2D6 (Homo sapiens, UniProt P10635); assay: CYP450 inhibition 2D6; format: in vitro ADME; settings: read-out: CYP450 inhibition 2D6 IC50
CYP450 3A4 = CYP450 3A4 (Homo sapiens, UniProt P08684); assay: CYP450 inhibition 3A4; format: in vitro ADME; settings: read-out: CYP450 inhibition 3A4 IC50
CYP450 1A = assay: CYP450 inhibition 1A; format: in vitro ADME; settings: read-out: CYP450 inhibition 1A IC50
CYP450 2C19 = CYP450 2C19 (Homo sapiens, UniProt P33261); assay: CYP450 inhibition 2C19; format: in vitro ADME; settings: read-out: CYP450 inhibition 2C19 IC50
Mouse pharmacokinetics = format: in vivo
L929 cells = assay: TNFα/Z-VAD-FMK-induced necroptosis in L929 cells; format: cell-based; settings: Liproxstatin-1 1 μM; TNFα 5 ng ml^−1 + Z-VAD-FMK 50 μM; 8 h
Pfa1 cells [3] = assay: Cell death induced by staurosporine and H2O2; format: cell-based, mouse; settings: Liproxstatin-1 200 nM; staurosporine 0.2 μM, H2O2 200 μM; 24 h
How it was run: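 Gpx4-proficient (non-induced) Pfa1 mouse cells, kept in DMEM with 10% FBS. The test compound is given together with the death trigger: BSO 10 μM, erastin 1 μM or RSL3 0.5 μM, or staurosporine 0.2 μM or H2O2 200 μM. Viability is read 24 h after treatment. Mean ± s.d. of n = 3 wells; representative of at least four independent experiments.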

[4] = test system: primary human renal proximal tubule epithelial cells (HRPTEpiCs); assay: Viability of HRPTEpiCs treated with RSL3; format: cell-based; settings: 24 h
How it was run: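 Primary human renal proximal tubule epithelial cells, cultured per supplier recommendations. Cells are exposed to RSL3 with or without test compound, and viability is read by AquaBluer 24 h after treatment. Mean ± s.d. of n = 3 wells; representative of three independent experiments.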

HRPTEpiCs = assay: RSL3-induced lipid oxidation in HRPTEpiCs; format: cell-based, human; settings: RSL3 0.2 μM; 24 h
How it was run: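 Primary human renal proximal tubule epithelial cells, cultured per supplier recommendations. Cells are treated with RSL3 (0.2 μM) with or without test compound. After 24 h, cells are stained with BODIPY 581/591 C11 for 1 h and lipid oxidation is measured by flow cytometry. Representative of four independent experiments.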

CreERT2;Gpx4fl/fl mice = assay: In vivo rescue of TAM-induced CreERT2; parameters: species or system mouse; settings: 10 mg kg^−1 i.p. daily
How it was run: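 CreERT2;Gpx4fl/fl mice receive 0.5 mg TAM in Miglyol on days 1 and 3. From day 4, the test compound (10 mg kg−1) or vehicle (1% DMSO in PBS) is given i.p. once daily, with injections and scoring blinded. Survival is compared by log-rank/Gehan–Breslow–Wilcoxon tests (n = 12 vehicle, n = 13 treated; run twice). Kidney TUNEL+ cells are counted 9 days after TAM.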

C57BL/6J mice = assay: Hepatic ischaemia/reperfusion injury model; format: in vivo, mouse; settings: 90 min ischaemia, 24 h reperfusion
How it was run: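 Male C57BL/6J mice, 8–10 weeks old, 22–24 g, randomised; operators blinded. Under xylazine/ketamine, an atraumatic clip is placed across the portal vein, hepatic artery and bile duct above the right lateral lobe branch. Reperfusion follows 90 min of ischaemia. At 24 h, serum ALT/AST is measured and necrotic area is scored (n = 17 and n = 5). Mean ± s.e.m.; one-way ANOVA with Dunnett's post-test.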

[5] = test system: PZL cells (CreERT2;Gpx4fl/fl/Alox15−/−); assay: Cell death on TAM-induced Gpx4 deficiency in PZL cells; format: cell-based, mouse
Rip1−/− cells = assay: FIN/RSL3-induced ferroptosis in Rip1−/− cells; format: cell-based; settings: RSL3 1 μM; 6 h pre-treatment; viability at 24 h

Chain of CYP450 2C19 (P33261 whole entry): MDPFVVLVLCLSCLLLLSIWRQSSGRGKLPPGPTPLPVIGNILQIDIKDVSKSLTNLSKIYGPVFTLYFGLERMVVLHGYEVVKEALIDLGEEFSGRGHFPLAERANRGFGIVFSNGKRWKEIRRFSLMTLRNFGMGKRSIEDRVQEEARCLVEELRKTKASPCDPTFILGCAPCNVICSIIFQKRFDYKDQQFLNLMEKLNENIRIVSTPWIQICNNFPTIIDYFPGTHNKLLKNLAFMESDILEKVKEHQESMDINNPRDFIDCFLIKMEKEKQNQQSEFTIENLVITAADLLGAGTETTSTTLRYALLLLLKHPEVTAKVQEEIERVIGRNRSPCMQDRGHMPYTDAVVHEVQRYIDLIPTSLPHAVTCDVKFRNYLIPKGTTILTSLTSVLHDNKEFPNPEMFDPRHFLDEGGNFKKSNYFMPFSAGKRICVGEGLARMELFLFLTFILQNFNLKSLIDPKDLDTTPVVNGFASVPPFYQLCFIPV
Chain of CYP450 2D6 (P10635 whole entry): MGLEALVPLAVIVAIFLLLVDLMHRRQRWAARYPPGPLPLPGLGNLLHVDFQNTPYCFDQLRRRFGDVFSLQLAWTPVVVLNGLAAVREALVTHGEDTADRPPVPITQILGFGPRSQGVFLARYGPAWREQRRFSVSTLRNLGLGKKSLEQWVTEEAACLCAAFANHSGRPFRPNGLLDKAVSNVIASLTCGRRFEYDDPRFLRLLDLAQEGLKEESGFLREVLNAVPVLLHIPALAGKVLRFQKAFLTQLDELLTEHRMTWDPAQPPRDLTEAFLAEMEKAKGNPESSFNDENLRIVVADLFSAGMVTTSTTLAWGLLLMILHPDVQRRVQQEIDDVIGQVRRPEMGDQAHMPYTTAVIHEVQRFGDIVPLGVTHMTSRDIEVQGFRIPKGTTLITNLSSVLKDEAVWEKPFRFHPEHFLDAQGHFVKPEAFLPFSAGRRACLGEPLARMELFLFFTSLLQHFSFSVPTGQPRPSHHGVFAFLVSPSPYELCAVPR
Chain of hERG channel (Q12809 whole entry): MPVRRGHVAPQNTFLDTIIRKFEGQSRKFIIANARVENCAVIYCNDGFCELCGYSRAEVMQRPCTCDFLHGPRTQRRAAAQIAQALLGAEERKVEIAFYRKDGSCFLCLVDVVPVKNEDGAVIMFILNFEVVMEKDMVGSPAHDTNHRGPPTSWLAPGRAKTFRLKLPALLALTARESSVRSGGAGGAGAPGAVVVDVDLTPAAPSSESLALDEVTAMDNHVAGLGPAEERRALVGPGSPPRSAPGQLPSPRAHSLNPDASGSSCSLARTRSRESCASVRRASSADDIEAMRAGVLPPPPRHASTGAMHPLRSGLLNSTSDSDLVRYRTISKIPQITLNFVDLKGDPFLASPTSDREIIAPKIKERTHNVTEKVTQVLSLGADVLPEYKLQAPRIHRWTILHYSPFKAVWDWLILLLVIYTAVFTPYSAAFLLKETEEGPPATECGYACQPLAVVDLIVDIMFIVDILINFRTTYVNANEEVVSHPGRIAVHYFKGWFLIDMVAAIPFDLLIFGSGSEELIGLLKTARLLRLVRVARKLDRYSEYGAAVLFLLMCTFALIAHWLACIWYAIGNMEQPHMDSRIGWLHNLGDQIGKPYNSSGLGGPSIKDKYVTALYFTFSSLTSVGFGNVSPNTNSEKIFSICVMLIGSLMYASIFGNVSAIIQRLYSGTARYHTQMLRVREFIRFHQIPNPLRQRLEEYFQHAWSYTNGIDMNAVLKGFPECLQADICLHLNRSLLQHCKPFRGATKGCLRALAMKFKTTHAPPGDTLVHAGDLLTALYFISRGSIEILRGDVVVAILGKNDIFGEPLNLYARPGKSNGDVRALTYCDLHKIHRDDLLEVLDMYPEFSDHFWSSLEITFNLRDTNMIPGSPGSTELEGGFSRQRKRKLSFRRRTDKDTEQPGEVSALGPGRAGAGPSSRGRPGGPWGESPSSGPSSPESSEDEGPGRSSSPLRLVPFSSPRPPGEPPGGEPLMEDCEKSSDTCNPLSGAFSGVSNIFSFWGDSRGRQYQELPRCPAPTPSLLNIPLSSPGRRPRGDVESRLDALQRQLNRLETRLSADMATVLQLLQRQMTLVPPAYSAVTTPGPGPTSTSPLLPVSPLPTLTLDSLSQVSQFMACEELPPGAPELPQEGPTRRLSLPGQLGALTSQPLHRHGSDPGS
Chain of CYP450 3A4 (P08684 whole entry): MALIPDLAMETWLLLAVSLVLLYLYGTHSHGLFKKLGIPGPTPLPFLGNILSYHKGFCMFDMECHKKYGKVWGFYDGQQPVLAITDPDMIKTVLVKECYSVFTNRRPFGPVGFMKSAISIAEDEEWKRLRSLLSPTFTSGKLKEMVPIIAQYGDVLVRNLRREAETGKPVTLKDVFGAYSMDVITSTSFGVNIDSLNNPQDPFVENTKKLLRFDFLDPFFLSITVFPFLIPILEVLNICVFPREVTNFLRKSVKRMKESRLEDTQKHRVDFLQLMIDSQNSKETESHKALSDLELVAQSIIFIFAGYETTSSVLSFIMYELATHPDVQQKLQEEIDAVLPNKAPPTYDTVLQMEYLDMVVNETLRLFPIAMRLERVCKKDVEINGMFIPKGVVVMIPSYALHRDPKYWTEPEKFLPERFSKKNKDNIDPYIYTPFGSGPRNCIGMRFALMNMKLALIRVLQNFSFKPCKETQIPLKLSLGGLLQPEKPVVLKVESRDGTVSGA
Chain of CYP450 2C9 (P11712 whole entry): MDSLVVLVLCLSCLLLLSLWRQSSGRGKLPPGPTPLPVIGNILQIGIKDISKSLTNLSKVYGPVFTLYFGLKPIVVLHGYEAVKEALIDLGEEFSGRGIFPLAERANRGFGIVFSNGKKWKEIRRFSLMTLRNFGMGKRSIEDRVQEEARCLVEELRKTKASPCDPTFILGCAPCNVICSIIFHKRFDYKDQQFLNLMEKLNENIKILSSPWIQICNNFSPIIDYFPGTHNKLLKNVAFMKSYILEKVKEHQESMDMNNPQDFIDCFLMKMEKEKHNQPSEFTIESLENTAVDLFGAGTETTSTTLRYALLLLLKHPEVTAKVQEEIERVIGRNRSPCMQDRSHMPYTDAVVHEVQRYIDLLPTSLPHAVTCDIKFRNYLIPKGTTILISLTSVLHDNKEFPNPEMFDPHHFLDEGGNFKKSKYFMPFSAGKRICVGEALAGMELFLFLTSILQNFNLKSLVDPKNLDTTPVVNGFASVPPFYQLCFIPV

## CCCCS(=N)(=O)CCC(N)C(=O)O [BSO, L-buthionine sulphoximine]
Pfa1 cells [1]
  Induction of cell death through GSH depletion: efficiently triggered rapid cell death

## CC(=O)N(O)C/C=C/c1cccc(Oc2ccccc2)c1 [BWA4C]
[2]
  Rescue of cell death in response to Gpx4 deletion: prevented cell death

## CC(=O)N(O)CCCCCNC(=O)CCC(=O)N(O)CCCCCNC(=O)CCC(=O)N(O)CCCCCN [DFO, deferoxamine]
[2]
  Rescue of cell death in response to Gpx4 deletion: cell death could also be inhibited
Pfa1 cells [1]; 24 h
  Prevention of cell death elicited by FINs: can be prevented
Gpx4−/− cells
  Effect on lipid peroxidation (BODIPY 581/591 C11 oxidation): could be ameliorated

## CCOC(=O)c1ccc(NC2CCCCC2)c(N)c1 [Fer1, ferrostatin-1]
[2]
  Rescue of cell death in response to Gpx4 deletion: rescued Gpx4^−/− cells from cell death
Pfa1 cells [1]; 24 h
  Prevention of cell death elicited by FINs: can be prevented
Gpx4−/− cells
  Effect on lipid peroxidation (BODIPY 581/591 C11 oxidation): could be ameliorated

## Clc1cccc(CN=C2Nc3ccccc3NC23CCNCC3)c1 [Liproxstatin-1]
HepG2 cells
  Cytotoxicity in HepG2 cells TC50: 6 µM
hERG channel
  IC50: > 25 µM
CYP450 2C9
  IC50: > 25 µM
CYP450 2D6
  IC50: 4.1 µM
CYP450 3A4
  IC50: > 25 µM
CYP450 1A
  IC50: > 25 µM
CYP450 2C19
  IC50: > 25 µM
Mouse pharmacokinetics
  Bioavailability: 52%
Mouse pharmacokinetics; i.v. 1 mg kg^−1
  C: 0.4 µg/mL
  MRTINF (mean residence time extrapolated to infinity): 4.9 h
  Total Cl: 128 ml h^−1 and 66 ml min^−1 kg^−1
  V: 849 mL
  Vss: 629 mL
  t1/2: 4.6 h
Mouse pharmacokinetics; p.o. 5 mg kg^−1
  Cmax: 80 ng/mL
  Tmax: 2 h
[2]
  Rescue of cell death in response to Gpx4 deletion: inhibit ferroptosis in the low nanomolar range
Pfa1 cells [1]; Liproxstatin-1 200 nM, BSO 10 μM, erastin 1 μM, RSL3 0.5 μM, 24 h
  Protection against FINs: protects against FINs
Gpx4−/− cells
  Effect on lipid peroxidation (BODIPY 581/591 C11 oxidation): completely prevents lipid peroxidation
L929 cells
  Effect on necroptosis: does not prevent necroptosis
Pfa1 cells [3]
  Rescue of cell death induced by staurosporine and H2O2: fails to rescue cell death
[4]; Liproxstatin-1 100 nM
  Protection from RSL3-induced cell death: able to protect
HRPTEpiCs
  Effect on RSL3-induced BODIPY 581/591 C11 oxidation: could be blocked
CreERT2;Gpx4fl/fl mice; vehicle-treated 11 days, P <0.0001
  Median survival: 14 days
CreERT2;Gpx4fl/fl mice; day 9 after TAM treatment
  TUNEL+ cells in kidney compared with vehicle: strongly reduced number of TUNEL+ cells
C57BL/6J mice
  Tissue injury (AST/ALT, necrotic area): mitigated tissue injury

## CCCCCCCCCCCCCCCCOCC(COCC(F)(F)F)OP(=O)(O)OC (stereo not drawn) [MJ33]
[2]
  Rescue of cell death in response to Gpx4 deletion: prevented cell death

## CC(C)c1ccc2c(c1)c(SC(C)(C)C)c(CC(C)(C)C(=O)O)n2Cc1ccc(Cl)cc1 [MK886]
[2]
  Rescue of cell death in response to Gpx4 deletion: prevented cell death

## CC(=O)N[C@@H](CS)C(=O)O [NAC, N-acetylcysteine]
[5]
  Rescue of cell death of PZL cells on Gpx4 deficiency: could not be rescued

## CN1C(=O)C(Cc2c[nH]c3ccccc23)NC1=S (stereo not drawn) [Nec1, necrostatin-1]
[2]
  Rescue of cell death in response to Gpx4 deletion: rescued Gpx4^−/− cells from cell death
Pfa1 cells [1]; 24 h
  Prevention of cell death elicited by FINs: can be prevented
Rip1−/− cells
  Prevention of ferroptosis in Rip1−/− cells: ferroptosis could be prevented

## CN1C(=O)NC(Cc2c[nH]c3c(Cl)cccc23)C1=O (stereo not drawn) [Nec1s]
[2]
  Rescue of cell death in response to Gpx4 deletion: did not protect

## c1ccc2c(c1)SCc1c-2[nH]c2ccccc12 [PD146176]
[2]
  Rescue of cell death in response to Gpx4 deletion: prevented cell death

## COC(=O)c1ccc([C@@H]2c3[nH]c4ccccc4c3C[C@@H](C(=O)OC)N2C(=O)CCl)cc1 [RSL3, (1S, 3R)-RSL3, reference compound]
[4]
  Induction of cell death in HRPTEpiCs: efficiently triggered cell death

## CCOc1ccccc1-n1c(C(C)N2CCN(C(=O)COc3ccc(Cl)cc3)CC2)nc2ccccc2c1=O (stereo not drawn) [erastin]
Pfa1 cells [1]
  Induction of cell death through GSH depletion: efficiently triggered rapid cell death

## CC(c1cc2ccccc2s1)N(O)C(N)=O (stereo not drawn) [zileuton]
[2]
  Rescue of cell death in response to Gpx4 deletion: prevented cell death

## Cc1c(C)c2c(c(C)c1O)CC[C@@](C)(CCC[C@H](C)CCC[C@H](C)CCCC(C)C)O2 [αToc, α-tocopherol]
[2]
  Rescue of cell death in response to Gpx4 deletion: cell death could also be inhibited
Pfa1 cells [1]; 24 h
  Prevention of cell death elicited by FINs: can be prevented
[5]
  Rescue of cell death of PZL cells on Gpx4 deficiency: rescued

Reference: article PMC4894846 (Nature cell biology, 2014)
